Source: ChEMBL document CHEMBL3272356, “Adriamycin analogs. Periodate oxidation of adriamycin” (J Med Chem, 1976)
Activity calls are given as the source filed them. The rule behind the calls is not given here.

Tests used:
L1210 [1] = test: Inhibition of DNA synthesis in mouse L1210 cells at < 100 uM preincubated for 3 hrs followed by [3H]-thymidine addition measured after 1 hr by scintillation spectrometric analysis; type: functional, cell-based
Outline: (§1)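 L1210 suspension at 2 × 10^6/ml in 1640 medium with 10% fetal calf serum and 20 mM HEPES, pH 7.2. Drug tested at 100 to 0.100 µM in half-log steps, 3 h at 37° with shaking. Pulse 1 h with 0.5 µCi/ml [3H]thymidine (DNA) or [3H]uridine (RNA). TCA-precipitable counts expressed as % of control; ED50 read from the points bracketing 50%, with the bracketing assays repeated.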

L1210 [2] = test: Inhibition of RNA synthesis in mouse L1210 cells at < 100 uM preincubated for 3 hrs followed by [3H]-uridine addition measured after 1 hr by scintillation spectrometric analysis; type: functional, cell-based; outline: as §1
Calf thymus DNA [3] = test: Binding affinity to calf thymus DNA assessed as bathochromatic shift at 1:1 to 16:1 compound to DNA ratio by UV-visible spectra analysis; type: nucleic-acid assay; conditions: Bos taurus
Outline: (§2)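 Calf thymus DNA stock sonicated on ice to limit precipitation of the complex. DNA concentration was taken from the supplier's phosphorus content. UV-visible spectra were recorded.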

Mus musculus [4] = test: Acute toxicity in mouse allografted with mouse P388 cells assessed as survival less than 5 days at 1.56 to 50 mg/kg, ip qd; type: organism-based; set-up: dose 1.56-50 mg/kg, route intraperitoneal; conditions: in vivo, 120 h
Outline: (§3)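 BDF or CDF mice were implanted ip with 10^6 P-388 lymphocytic leukemia cells on day 0 and dosed ip on days 1-9. Acute toxic drug deaths were scored as survival of less than 5 days after the start of treatment. Testing was done by the NCI Drug Research and Development Program.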

P388 [5] = test: Antitumor activity against mouse P388 cells allografted in mouse assessed as increase in survival time at 50 mg/kg, ip qd administered for 9 days relative to control; type: functional; conditions: route intraperitoneal
P388 [6] = test: Antitumor activity against mouse P388 cells allografted in mouse assessed as increase in survival time at 1.56 mg/kg, ip qd administered for 9 days relative to control; type: functional; conditions: route intraperitoneal
Calf thymus DNA [7] = test: Binding affinity to calf thymus DNA assessed as increase in melting temperature at 1.54 x 10^-5 M by UV spectrophotometric analysis; type: nucleic-acid assay; conditions: Bos taurus
L1210 [8] = test: Inhibition of RNA synthesis in mouse L1210 cells preincubated for 3 hrs followed by [3H]-uridine addition measured after 1 hr by scintillation spectrometric analysis; type: functional; conditions: read-out: ED50 (the source's name); outline: as §1
Calf thymus DNA [9] = test: Binding affinity to calf thymus DNA assessed as decrease in absorptivity of visible maxima of compound at 1:1 to 16:1 compound to DNA ratio by UV-visible spectra analysis; type: nucleic-acid assay; conditions: Bos taurus; outline: as §2
P388 [10] = test: Antitumor activity against mouse P388 cells allografted in mouse assessed as increase in survival time at 3.12 mg/kg, ip qd administered for 9 days relative to control; type: functional; conditions: route intraperitoneal
L1210 [11] = test: Inhibition of DNA synthesis in mouse L1210 cells preincubated for 3 hrs followed by [3H]-thymidine addition measured after 1 hr by scintillation spectrometric analysis; type: functional; conditions: read-out: ED50 (the source's name); outline: as §1
P388 [12] = test: Antitumor activity against mouse P388 cells allografted in mouse assessed as increase in survival time at 25 mg/kg, ip qd administered for 9 days relative to control; type: functional; conditions: route intraperitoneal
P388 [13] = test: Antitumor activity against mouse P388 cells allografted in mouse assessed as increase in survival time at 12.5 mg/kg, ip qd administered for 9 days relative to control; type: functional; conditions: route intraperitoneal
P388 [14] = test: Antitumor activity against mouse P388 cells allografted in mouse assessed as increase in survival time at 6.25 mg/kg, ip qd administered for 9 days relative to control; type: functional; conditions: route intraperitoneal
Calf thymus DNA [15] = test: Binding affinity to calf thymus DNA assessed as increase in melting temperature at 2.1 x 10^-5 M by UV spectrophotometric analysis; type: nucleic-acid assay; conditions: Bos taurus
P388 [16] = test: Antitumor activity against mouse P388 cells allografted in mouse assessed as increase in survival time at 0.12 mg/kg, ip qd administered for 9 days relative to control; type: functional; conditions: route intraperitoneal
P388 [17] = test: Antitumor activity against mouse P388 cells allografted in mouse assessed as increase in survival time at 0.25 mg/kg, ip qd administered for 9 days relative to control; type: functional; conditions: route intraperitoneal
P388 [18] = test: Antitumor activity against mouse P388 cells allografted in mouse assessed as increase in survival time at 1 mg/kg, ip qd administered for 9 days relative to control; type: functional; conditions: route intraperitoneal
Mus musculus [19] = test: Acute toxicity in mouse allografted with mouse P388 cells assessed as survival less than 5 days at 0.06 to 4 mg/kg, ip qd; type: organism-based; set-up: dose 0.06-4 mg/kg, route intraperitoneal; conditions: in vivo, 120 h; outline: as §3
P388 [20] = test: Antitumor activity against mouse P388 cells allografted in mouse assessed as increase in survival time at 0.5 mg/kg, ip qd administered for 9 days relative to control; type: functional; conditions: route intraperitoneal
P388 [21] = test: Antitumor activity against mouse P388 cells allografted in mouse assessed as increase in survival time at 0.06 mg/kg, ip qd administered for 9 days relative to control; type: functional; conditions: route intraperitoneal
P388 [22] = test: Antitumor activity against mouse P388 cells allografted in mouse assessed as change in survival time at 4 mg/kg, ip qd administered for 9 days relative to control; type: functional; conditions: route intraperitoneal
P388 [23] = test: Antitumor activity against mouse P388 cells allografted in mouse assessed as increase in survival time at 2 mg/kg, ip qd administered for 9 days relative to control; type: functional; conditions: route intraperitoneal
Calf thymus DNA [24] = test: Binding affinity to calf thymus DNA assessed as increase in melting temperature at 2 x 10^-5 M by UV spectrophotometric analysis; type: nucleic-acid assay; conditions: Bos taurus
P388 [25] = test: Antitumor activity against mouse P388 cells allografted in mouse assessed as increase in survival time at 75 mg/kg, ip qd administered for 9 days relative to control; type: functional; conditions: route intraperitoneal
Calf thymus DNA [26] = test: Binding affinity to calf thymus DNA assessed as increase in melting temperature at 1.63 x 10^-5 M by UV spectrophotometric analysis; type: nucleic-acid assay; conditions: Bos taurus
Mus musculus [27] = test: Acute toxicity in mouse allografted with mouse P388 cells assessed as survival less than 5 days at 1.56 to 75 mg/kg, ip qd; type: organism-based; set-up: dose 1.56-75 mg/kg, route intraperitoneal; conditions: in vivo, 120 h; outline: as §3

SMILES | inhibition (L1210 [1]) | inhibition (L1210 [2]) | Activity (Calf thymus DNA [3]) | T/C (P388 [5]) | T/C (P388 [6]) | EC50 (L1210 [8]) | Activity (Calf thymus DNA [9]) | T/C (P388 [10]) | EC50 (L1210 [11]) | T/C (P388 [12]) | T/C (P388 [13]) | T/C (P388 [14]) | T/C (P388 [16]) | T/C (P388 [17]) | T/C (P388 [18]) | Activity (Mus musculus [19]) | T/C (P388 [20]) | T/C (P388 [21]) | T/C (P388 [22]) | other results
COc1cccc2c1C(=O)c1c(O)c3c(c(O)c1C2=O)C[C@@](O)(C(=O)O)C[C@@H]3O | inactive | inactive |  |  |  |  |  |  |  |  |  |  |  |  |  |  |  |  |  | 
COc1cccc2c1C(=O)c1c(O)c3c(c(O)c1C2=O)C[C@@](O)(C(=O)O)C[C@@H]3O[C@H]1C[C@H](N)[C@H](O)[C@H](C)O1.Cl |  |  | Active | 151 | 100 | 65000 nM | Active | 107 | > 100000 nM | 163 | 151 | 142 |  |  |  |  |  |  |  | Activity (Mus musculus [4]): Non-toxic; ΔTm (Calf thymus DNA [7]): 2.6 °C
COc1cccc2c1C(=O)c1c(O)c3c(c(O)c1C2=O)C[C@@](O)(C(=O)CO)C[C@@H]3O[C@H]1C[C@H](N)[C@H](O)[C@H](C)O1 [DOXORUBICIN] |  |  | Active |  |  | 900 nM | Active |  | 800 nM |  |  |  | 156 | 162 | 212 | Non-toxic | 182 | 139 | 71 | ΔTm (Calf thymus DNA [15]): 17.8 °C
COc1cccc2c1C(=O)c1c(O)c3c(c(O)c1C2=O)C[C@@](O)(C(C)=O)C[C@@H]3O[C@H]1C[C@H](N)[C@H](O)[C@H](C)O1 [DAUNORUBICIN] |  |  | Active |  |  | 300 nM | Active |  | 300 nM |  |  |  | 130 | 142 | 157 | Non-toxic | 150 | 112 | 96 | T/C (P388 [23]): 150; ΔTm (Calf thymus DNA [24]): 16.8 °C
COC(=O)[C@]1(O)Cc2c(O)c3c(c(O)c2[C@@H](O[C@H]2C[C@H](N)[C@H](O)[C@H](C)O2)C1)C(=O)c1c(OC)cccc1C3=O.Cl |  |  | Active | 125 | 107 | 900 nM | Active | 103 | 2000 nM | 115 | 112 | 108 |  |  |  |  |  |  |  | T/C (P388 [25]): 141; ΔTm (Calf thymus DNA [26]): 12.6 °C; Activity (Mus musculus [27]): Non-toxic
COC(=O)[C@]1(O)Cc2c(O)c3c(c(O)c2[C@@H](O)C1)C(=O)c1c(OC)cccc1C3=O | inactive | inactive |  |  |  |  |  |  |  |  |  |  |  |  |  |  |  |  |  | 
